According to ChEMBL document CHEMBL2390927, “Design, synthesis and antimicrobial evaluation of novel benzimidazole type of Fluconazole analogues and their synergistic effects with Chloromycin, Norfloxacin and Fluconazole” (2013):
In brackets after ≈: the same amount, converted by molar mass.

How the values were obtained:
Escherichia coli = assay: Antibacterial activity against Escherichia coli JM109 after 24 hrs by two-fold serial dilution method; assay type: functional; conditions: JM109, 24 h
Staphylococcus aureus [1] = assay: Antibacterial activity against Staphylococcus aureus ATCC 6538 after 24 hrs by two-fold serial dilution method; assay type: functional; conditions: ATCC 6538, 24 h
Bacillus = assay: Antibacterial activity against Bacillus proteus ATCC 13315 after 24 hrs by two-fold serial dilution method; assay type: functional; conditions: ATCC 13315, 24 h
In short: (§1)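 MIC taken as the lowest concentration giving complete growth inhibition, by standard two-fold serial dilution in 96-well plates following NCCLS. Stocks in DMSO, diluted in Mueller–Hinton broth. Inoculum adjusted with sterile saline to 1 × 10⁵ CFU. DMSO with inoculum and no drug served as solvent control. Growth read visually and spectrophotometrically, in triplicate.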

Salmonella typhi = assay: Antibacterial activity against Bacillus typhi after 24 hrs by two-fold serial dilution method; assay type: functional, Salmonella enterica subsp. enterica serovar Typhi; conditions: Salmonella enterica
In short: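 Two-fold serial dilution in 96-well plates following NCCLS; compounds dissolved in DMSO as stocks, then diluted in Mueller-Hinton broth; bacterial suspension adjusted with sterile saline to 1 × 10⁵ CFU; MIC taken as lowest concentration completely inhibiting growth, monitored visually and spectrophotometrically; DMSO-plus-inoculum well as solvent control; triplicate.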

Micrococcus luteus = assay: Antibacterial activity against Micrococcus luteus ATCC 4698 after 24 hrs by two-fold serial dilution method; assay type: functional; conditions: ATCC 4698, 24 h; in short: as §1
Staphylococcus aureus [2] = assay: Antibacterial activity against methicillin-resistant Staphylococcus aureus N315 after 24 hrs by two-fold serial dilution method; assay type: functional; conditions: N315, 24 h
Aspergillus flavus = assay: Antifungal activity against Aspergillus flavus after 24 hrs by two-fold serial dilution method; assay type: functional
In short: (§2)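 Spore suspension in sterile distilled water from one-day-old cultures on Sabouraud agar, final 1–5 × 10³ spore mL⁻¹. Compound stocks diluted in sterile RPMI 1640 as two-fold serial dilutions in microdilution plates. MIC is the lowest concentration completely inhibiting growth. Growth monitored visually and spectrophotometrically, in triplicate.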

Bacillus subtilis = assay: Antibacterial activity against Bacillus subtilis ATCC 21216 after 24 hrs by two-fold serial dilution method; assay type: functional; conditions: ATCC 21216, 24 h; in short: as §1
Candida = assay: Antifungal activity against Candida mycoderma after 24 hrs by two-fold serial dilution method; assay type: functional; in short: as §2
Cyberlindnera jadinii = assay: Antifungal activity against Candida utilis after 24 hrs by two-fold serial dilution method; assay type: functional; conditions: Williopsis jadinii; in short: as §2
Candida albicans = assay: Antifungal activity against Candida albicans ATCC 76615 after 24 hrs by two-fold serial dilution method; assay type: functional; conditions: ATCC 76615, 24 h; in short: as §2
Saccharomyces cerevisiae = assay: Antifungal activity against Saccharomyces cerevisiae after 24 hrs by two-fold serial dilution method; assay type: functional; in short: as §2
Pseudomonas aeruginosa = assay: Antibacterial activity against Pseudomonas aeruginosa ATCC 27853 after 24 hrs by two-fold serial dilution method; assay type: functional; conditions: ATCC 27853, 24 h; in short: as §1

| SMILES | MIC (Escherichia coli) [µg/mL] | MIC (Staphylococcus aureus [1]) [µg/mL] | MIC (Bacillus) [µg/mL] | MIC (Salmonella typhi) [µg/mL] | MIC (Micrococcus luteus) [µg/mL] | MIC (Staphylococcus aureus [2]) [µg/mL] | MIC (Aspergillus flavus) [µg/mL] | MIC (Bacillus subtilis) [µg/mL] | MIC (Candida) [µg/mL] | MIC (Cyberlindnera jadinii) [µg/mL] | MIC (Candida albicans) [µg/mL] | MIC (Saccharomyces cerevisiae) [µg/mL] | MIC (Pseudomonas aeruginosa) [µg/mL] |
| --- | --- | --- | --- | --- | --- | --- | --- | --- | --- | --- | --- | --- | --- |
| Fc1ccc(NCc2nc3ccccc3[nH]2)c(F)c1 | 16 (≈ 61.7 µM) | 16 (≈ 61.7 µM) | 16 (≈ 61.7 µM) | 32 (≈ 123 µM) | 64 (≈ 247 µM) | 64 (≈ 247 µM) | 64 (≈ 247 µM) | 32 (≈ 123 µM) | 32 (≈ 123 µM) | 32 (≈ 123 µM) | 64 (≈ 247 µM) | 32 (≈ 123 µM) | 64 (≈ 247 µM) |
| Fc1ccc(N(Cc2nc3ccccc3[nH]2)Cc2ccc(Cl)cc2Cl)c(F)c1 | 32 (≈ 76.5 µM) | 64 (≈ 153 µM) | 32 (≈ 76.5 µM) | 128 (≈ 306 µM) | 64 (≈ 153 µM) | 128 (≈ 306 µM) | 64 (≈ 153 µM) | 64 (≈ 153 µM) | 64 (≈ 153 µM) | 32 (≈ 76.5 µM) | 128 (≈ 306 µM) | 32 (≈ 76.5 µM) | 64 (≈ 153 µM) |
| Cc1ccc(N(Cc2cccc(Cl)c2)Cc2nc3ccccc3[nH]2)cc1 | 32 (≈ 88.4 µM) | 32 (≈ 88.4 µM) | 128 (≈ 354 µM) | 16 (≈ 44.2 µM) | 128 (≈ 354 µM) | 128 (≈ 354 µM) | 64 (≈ 177 µM) | 64 (≈ 177 µM) | 32 (≈ 88.4 µM) | 32 (≈ 88.4 µM) | 32 (≈ 88.4 µM) | 64 (≈ 177 µM) | 32 (≈ 88.4 µM) |
| CCCCCCCCCCN(Cc1nc2ccccc2[nH]1)c1ccc(C)cc1 | 128 (≈ 339 µM) | 128 (≈ 339 µM) | 256 (≈ 678 µM) | 128 (≈ 339 µM) | 128 (≈ 339 µM) | 64 (≈ 170 µM) | 64 (≈ 170 µM) | 64 (≈ 170 µM) | 128 (≈ 339 µM) | 64 (≈ 170 µM) | 64 (≈ 170 µM) | 32 (≈ 84.8 µM) | 128 (≈ 339 µM) |
| FC(F)(F)c1cccc(NCc2nc3ccccc3[nH]2)c1 | 32 (≈ 110 µM) | 16 (≈ 54.9 µM) | 16 (≈ 54.9 µM) | 32 (≈ 110 µM) | 32 (≈ 110 µM) | 16 (≈ 54.9 µM) | 16 (≈ 54.9 µM) | 32 (≈ 110 µM) | 16 (≈ 54.9 µM) | 32 (≈ 110 µM) | 32 (≈ 110 µM) | 32 (≈ 110 µM) | 64 (≈ 220 µM) |
| CCCCCCCCN(Cc1nc2ccccc2[nH]1)c1ccc(C)cc1.Cl.Cl | 128 | 64 | 64 | 64 | 64 | 128 | 128 | 128 | 128 | 64 | 64 | 64 | 128 |
| Fc1ccc(CN(Cc2nc3ccccc3[nH]2)c2ccc(Cl)cc2Cl)c(F)c1 | 64 (≈ 153 µM) | 64 (≈ 153 µM) | 16 (≈ 38.3 µM) | 32 (≈ 76.5 µM) | 128 (≈ 306 µM) | 64 (≈ 153 µM) | 64 (≈ 153 µM) | 16 (≈ 38.3 µM) | 32 (≈ 76.5 µM) | 64 (≈ 153 µM) | 32 (≈ 76.5 µM) | 32 (≈ 76.5 µM) | 128 (≈ 306 µM) |
| Clc1ccc(NCc2nc3ccccc3[nH]2)c(Cl)c1 | 32 (≈ 110 µM) | 64 (≈ 219 µM) | 64 (≈ 219 µM) | 128 (≈ 438 µM) | 64 (≈ 219 µM) | 64 (≈ 219 µM) | 64 (≈ 219 µM) | 32 (≈ 110 µM) | 32 (≈ 110 µM) | 32 (≈ 110 µM) | 32 (≈ 110 µM) | 64 (≈ 219 µM) | 64 (≈ 219 µM) |
| Cc1ccc(N(Cc2nc3ccccc3[nH]2)Cc2ccc(F)cc2F)cc1 | 128 (≈ 352 µM) | 16 (≈ 44 µM) | 64 (≈ 176 µM) | 32 (≈ 88.1 µM) | 64 (≈ 176 µM) | 16 (≈ 44 µM) | 32 (≈ 88.1 µM) | 32 (≈ 88.1 µM) | 32 (≈ 88.1 µM) | 32 (≈ 88.1 µM) | 32 (≈ 88.1 µM) | 64 (≈ 176 µM) | 32 (≈ 88.1 µM) |
| Ic1ccc(NCc2nc3ccccc3[nH]2)cc1 | 64 (≈ 183 µM) | 64 (≈ 183 µM) | 64 (≈ 183 µM) | 64 (≈ 183 µM) | 128 (≈ 367 µM) | 128 (≈ 367 µM) | 128 (≈ 367 µM) | 64 (≈ 183 µM) | 128 (≈ 367 µM) | 64 (≈ 183 µM) | 64 (≈ 183 µM) | 64 (≈ 183 µM) | 128 (≈ 367 µM) |
| FC(F)(F)c1cccc(N(Cc2nc3ccccc3[nH]2)Cc2ccc(Cl)cc2Cl)c1 | 64 (≈ 142 µM) | 32 (≈ 71.1 µM) | 64 (≈ 142 µM) | 32 (≈ 71.1 µM) | 32 (≈ 71.1 µM) | 32 (≈ 71.1 µM) | 64 (≈ 142 µM) | 64 (≈ 142 µM) | 32 (≈ 71.1 µM) | 32 (≈ 71.1 µM) | 64 (≈ 142 µM) | 32 (≈ 71.1 µM) | 32 (≈ 71.1 µM) |
| Fc1ccc(NCc2nc3ccccc3[nH]2)cc1 | 64 (≈ 265 µM) | 32 (≈ 133 µM) | 32 (≈ 133 µM) | 128 (≈ 531 µM) | 64 (≈ 265 µM) | 64 (≈ 265 µM) | 32 (≈ 133 µM) | 32 (≈ 133 µM) | 32 (≈ 133 µM) | 32 (≈ 133 µM) | 64 (≈ 265 µM) | 64 (≈ 265 µM) | 64 (≈ 265 µM) |
